According to PMC4361903 (Blood, 2010):
Where no end group is shown, it is not given here. [ ]: non-standard residue; d: D form. pY = N[C@@H](Cc1ccc(OP(=O)(O)O)cc1)C(=O)O

Legend:
[1] = target: Syk (platelet) (UniProt P43405); assay: biotinylated peptide pull-down, Syk blot; conditions: reference: pY7 31-mer peptide; sites T9
[2] = target: dually phosphorylated peptide based on the human FcRγ-chain ITAM, biotinylated (human) (UniProt P30273); assay: SPR
[3] = system: GPVI and FcRγ-chain with mutated C-terminal ITAM tyrosine; type: cell-based; conditions: 10 μg/ml collagen, 6 hrs, 37°C; three separate experiments
Method in brief: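 DT40 chicken B-cells (RPMI, 10% FBS, 1% chicken serum, 50μM β-mercaptoethanol) electroporated (350V, 500μF) with 2μg/ml each of GPVI and Myc-tagged FcRγ construct, 20μg NFAT-luciferase reporter and 2μg pEF6-lacZ. Live cells counted by trypan blue 20 h post-transfection. Luciferase normalised to β-galactosidase (triplicate readings), expressed as % wild-type response. Surface expression checked by anti-Myc flow cytometry.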

[4] = system: GPVI; conditions: cross-linking of GPVI; ref [8],[9]; cited from earlier work
[5] = target: Syk N-SH2 domain (Homo sapiens, UniProt P43405); assay: Surface plasmon resonance, binding of Syk N-SH2 to immobilised peptide; conditions: SPR, 25°C, pH 7.4, SH2 domain 0-80μM
[6] = target: Syk C-SH2 domain (Homo sapiens, UniProt P43405); assay: Surface plasmon resonance, binding of Syk C-SH2 to immobilised peptide; conditions: SPR, 25°C, pH 7.4, SH2 domain 0-80μM
[7] = target: tandem SH2 domains of Syk (Homo sapiens, UniProt P43405); assay: Surface plasmon resonance, binding of Syk tandem SH2 to immobilised peptide; conditions: SPR, 25°C, pH 7.4, SH2 domains 0-80μM
[8] = system: single C-terminal SH2 domain of Syk; assay: Tryptophan fluorescence titration, Syk C-terminal SH2; type: binding; conditions: same concentration range as tandem SH2 titration; pH 7.5
[9] = target: Syk tandem SH2 domains (GST fusion protein); assay: other fluorescence titration
[10] = system: CLEC-2; conditions: cross-linking of CLEC-2; ref [4],[6]; cited from earlier work

dually phosphorylated peptide based on the human FcRγ-chain ITAM, biotinylated (human), sequence (P30273 54-82): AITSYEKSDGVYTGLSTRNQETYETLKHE

Q: Which “binding against the reference” value [1] does the source give for “CLEC-2 cytoplasmic tail, 1-31 (from UniProt Q9P126) pY7 pT9 31-mer peptide” here?
A: same

Q: With “Syk C-terminal SH2 domain (GST fusion protein) (domain or fragment)” as the molecule, how does the Kd [2] read?
A: 1.7 µM

Q: With “Syk N-terminal SH2 domain (GST fusion protein) (domain or fragment)” as the molecule, how does the Kd [2] read?
A: 19.7 µM

Q: With “Syk tandem SH2 domains (GST fusion protein) (domain or fragment)” as the molecule, how does the Kd [2] read?
A: 0.02 µM

Q: Which “NFAT activation by collagen, C-terminal ITAM tyrosine mutant” value [3] does the source give for collagen here?
A: abolished

Q: What about the “phosphorylation of FcRγ-chain ITAM tyrosines” value [4] of the same molecule?
A: Src kinase-dependent phosphorylation of two conserved tyrosines

Q: Which “detectable binding, N-SH2” value [5] does the source give for “non-phosphorylated CLEC-2 peptide: corresponding nonphosphorylated 13 amino acid peptide (MQDEDGYITLNIK; also: biotin, end not given here)” here?
A: No detectable binding

Q: And the “detectable binding, C-SH2” value [6]?
A: No detectable binding

Q: What about the “detectable binding, tandem SH2” value [7] of the same molecule?
A: No detectable binding

Q: For “tyrosine phosphorylated CLEC-2 peptide: phosphorylated peptide based on the first 13 amino acids of the CLEC-2 tail, which includes the conserved MQDEDGYxxL sequence (MQDEDG[pY]ITLNIK; also: biotin, end not given here)”, which “binding to single C-terminal SH2 domain, tryptophan fluorescence” value [8] is on record?
A: unable to detect binding

Q: With MQDEDG[pY]ITLNIK (also: biotinylated, end not given here) as the molecule, how does the Kd [9] read?
A: 5.7 µM

B1: podoplanin: transmembrane protein podoplanin (protein, UniProt Q86YL7 23-162, looked up)
Podoplanin: ASTGQPEDDTETTGLEGGVAMPGAEDDVVTPGTSEDRYKSGLTTLVATSVNSVTGIRIEDLPTSESTVHAQEQSPSATASNVATSHSTEKVDGDTQTTVEKDGLSTVTLVGIIVGVLLAIGFIGAIIVVVMRKMSGRYSP
Q: With B1 as the molecule, how does the “platelet aggregation and secretion” value [10] read?
A: powerful platelet aggregation and secretion
